Laboratory results as given in publication PMC9683076 (Pharmacology Research & Perspectives, 2022).
Read-outs that look alike come from different tables or passages of the source.

Experiments:
[1] = cited from earlier work
[2] = assay type: in vivo, human (healthy adult subjects)
Summary of the method: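 Single-centre, open-label, two-period study in healthy adults. Everolimus 0.75 mg given as a single dose alone on Period 1 Day 1. Blood concentrations gave Cmax, AUCinf, Tmax (median), C12 and t1/2. Natural-log parameters were compared by repeated-measures analysis.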

[3] = 2 mg single-dose sirolimus with ketoconazole 200 mg BID at steady state; cited from earlier work
[4] = assay type: in vivo, human (healthy adult subjects); remark: listed apart in the source
P-gp = conditions: cited from earlier work
[5] = digoxin with the 3D regimen; cited from earlier work
[6] = cited from earlier work; remark: listed apart in the source
[7] = everolimus co-administered with the 3D regimen vs alone
[8] = sirolimus 2 mg single dose alone, Period 1 Day 1, N = 11, blood, geometric mean (geometric %CV)
[9] = sirolimus co-administered with the 3D regimen vs alone

## CO[C@H]1C[C@@H]2CC[C@@H](C)[C@@](O)(O2)C(=O)C(=O)N2CCCC[C@H]2C(=O)O[C@H]([C@H](C)C[C@@H]2CC[C@@H](OCCO)[C@H](OC)C2)CC(=O)[C@H](C)/C=C(\C)[C@@H](O)[C@@H](OC)C(=O)[C@H](C)C[C@H](C)/C=C/C=C/C=C/1C [Everolimus, everolimus]
[1]; everolimus
  half-life: ~30 h
[2]; [7]
  increase in AUCinf: 27 fold
  increase in Cmax: 4.7 fold
  increase in t 1/2: 2.8 fold
[2]; everolimus in the presence of the 3D regimen vs alone
  delay in Tmax: 1 h
[2]; human, blood, 0.75 mg
  AUC(0-inf): 41.9 ng·h/mL
  Cmax: 3.33 ng/mL
  concentration at 12 h: 0.513 ng/mL
[2]; human, blood, 0.75 mg, t 1/2, everolimus 0.75 mg single dose alone, Period 1 Day 1, N = 12, blood, harmonic mean (pseudo-standard deviation)
  half-life: 42 h

## CO[C@H]1C[C@@H]2CC[C@@H](C)[C@@](O)(O2)C(=O)C(=O)N2CCCC[C@H]2C(=O)O[C@H]([C@H](C)C[C@@H]2CC[C@@H](O)[C@H](OC)C2)CC(=O)[C@H](C)/C=C(\C)[C@@H](O)[C@@H](OC)C(=O)[C@H](C)C[C@H](C)/C=C/C=C/C=C/1C [Sirolimus, sirolimus]
[1]; sirolimus
  half-life: approximately 62 h
[3]
  increase in Cmax: 4.3 fold
[4]; human, blood, 2 mg, t 1/2, sirolimus 2 mg single dose alone, Period 1 Day 1, N = 11, blood, harmonic mean (pseudo-standard deviation)
  half-life: 96 h
[4]; human, blood, oral, 2 mg
  AUC(0-inf): 178 ng·h/mL
[4]; [8]
  C24: 1.14 (29) ng/m
  Cmax: 6.66 (33) ng/ml
[4]; sirolimus 2 mg single dose alone, Period 1 Day 1, N = 11, blood, harmonic mean (pseudo-standard deviation)
  t 1/2: 96.3 (15) h
[4]; sirolimus 2 mg single dose alone, Period 1 Day 1, N = 11, blood, median (range)
  Tmax: 2.5 (1.5–4.0) h
[4]; [9]
  increase in dose-normalized AUCinf: 38 fold
  increase in dose-normalized Cmax: 6.4 fold
  increase in t 1/2: 2.6 fold
[4]; sirolimus in the presence of the 3D regimen vs alone
  delay in Tmax: 3.5 h

## COc1c(-c2ccc3cc(NS(C)(=O)=O)ccc3c2)cc(-n2ccc(=O)[nH]c2=O)cc1C(C)(C)C [dasabuvir]
P-gp
  P-gp inhibition (in vitro data): potential inhibitors of P‐gp

## C[C@H]1O[C@@H](O[C@H]2[C@@H](O)C[C@H](O[C@H]3[C@@H](O)C[C@H](O[C@H]4CC[C@@]5(C)[C@H](CC[C@@H]6[C@@H]5C[C@@H](O)[C@]5(C)[C@@H](C7=CC(=O)OC7)CC[C@]65O)C4)O[C@@H]3C)O[C@@H]2C)C[C@H](O)[C@@H]1O [digoxin]
[5]
  increase in AUC: ≤ 16%
  increase in Cmax: ≤ 16%

## Cc1ncc2n1-c1ccc(Cl)cc1C(c1ccccc1F)=NC2 [midazolam]
[6]; midazolam co-administered with boceprevir
  increase in AUC: 5.3 fold
[6]; midazolam co-administered with tipranavir/ritonavir
  increase in AUC: 26.9 fold

## Cc1cnc(C(=O)N[C@H]2CCCCC/C=C\[C@@H]3C[C@@]3(C(=O)NS(=O)(=O)C3CC3)NC(=O)[C@@H]3C[C@@H](Oc4nc5ccccc5c5ccccc45)CN3C2=O)cn1 [paritaprevir]
P-gp
  P-gp inhibition (in vitro data): potential inhibitors of P‐gp

## CC(C)c1nc(CN(C)C(=O)N[C@H](C(=O)N[C@@H](Cc2ccccc2)C[C@H](O)[C@H](Cc2ccccc2)NC(=O)OCc2cncs2)C(C)C)cs1 [ritonavir]
P-gp
  P-gp inhibition (in vitro data): potential inhibitors of P‐gp
